Screening results deposited in PubChem BioAssay by ICCB-Longwood Screening Facility, Harvard Medical School.
Shown is part of a subset that was picked to be rich in hits.
Ab BasE inh – BasE siderophore enzyme inhibitors, primary screen, biochemical, Acinetobacter baumannii ATCC 17978, fluorescence polarization | inhibition, % (test concentration not listed) | AID 485350, 2010 | 84,000 compounds, 0.1% hits | purified BasE, fluorescence polarization binding displacement; in the data active means inhibition above about 25%, passing the limit was not always enough
KSHV LANA nucl – inhibitors of KSHV LANA-nucleosome binding, primary screen, biochemical, fluorescence polarization, FITC-LANA1-23, chicken nucleosomes | AID 720717, 2013 | z-score (test concentration not listed) | FITC-LANA1-23 / chicken nucleosome fluorescence polarization; hits give low values | 51,000 compounds, 0.3% hits;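 active means both repeat wells score below -2 in polarization z-score versus plate sample wells, excluding overly bright wells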
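Assay system: purified chicken nucleosomes with FITC-labelled LANA N-terminal peptide (1-23) / Probe or stimulus: 50 nM FITC-LANA1-23 probe / Compound dosing: pin-transferred compound, 100 nL / Times: compound with peptide–nucleosome mix 10–45 min at room temperature / Technique: fluorescence polarization, 480 nm excitation, 535 nm parallel and perpendicular emission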
Of the large screens only hits and unclear results are named; the others gave an inactive call; ! = repeats disagree.

Cc1nn(C)c2c(=O)c(=O)c2n(C)[nH]1	KSHV LANA nucl -3.6
N#Cc1ccsc1/N=C/c1ccccc1	none (no result: Ab BasE inh)
CCCN1CC=C2C(C1)C(c1ccc(C(=O)OC)cc1)C(C#N)=C(N)C2(C#N)C#N (stereo unspecified)	none
O=C(Nc1ccccc1N1CCOCC1)c1cccc(N2C(=O)c3ccccc3C2=O)c1	none (no result: KSHV LANA nucl)
CS(=O)c1scc(-c2ccc(Cl)cc2)c1C#N (stereo unspecified)	Ab BasE inh 29
N#CC1=C(N)C(C#N)(C#N)C(c2ccco2)C2CN(Cc3ccccc3)CC=C12 (stereo unspecified)	KSHV LANA nucl -5.4
CC(C)(C)P(=NC(=O)COc1ccccc1)(N1CCCCC1)N1CCCCC1	none (no result: KSHV LANA nucl)
NC(=O)c1ccsc1NC(=O)CSc1ccccc1	none
CC(C)Cn1c(SCC(=O)N(C)C2CCCCC2)nc2ccccc2c1=O	none (no result: KSHV LANA nucl)
COc1cccc(NC(=O)Cn2ncc3c2-c2ccccc2OC3)c1	KSHV LANA nucl -2.3
Cc1nonc1NC(=O)CSc1ccccn1	Ab BasE inh 57
Cc1ccc(S(=O)(=O)NC(=O)N2CCCc3cc(SC#N)ccc32)cc1	none (no result: KSHV LANA nucl)
CC(C)=CCC(C)(C)CNc1ccc(C)cc1	none
CCOC(=O)c1cnc2c(ccc3ccccc32)c1NC1CC(C)(C)NC(C)(C)C1	none (no result: KSHV LANA nucl)
O=C(CSc1nnc(C2CCCCC2)o1)c1ccc[nH]1	none (no result: KSHV LANA nucl)
CCCNCc1cccn1-c1nnc(N2CCCC2)s1	none (no result: KSHV LANA nucl)
CCC(C)NC(=O)Cn1ncc2c1-c1ccccc1OC2 (stereo unspecified)	none
C=CCN1C(=O)/C(=C/c2ccco2)S/C1=N/c1nccs1	none
N#C/C(=C(/O)c1cccc(Cl)c1)c1nc2ccccc2s1	none
Cc1ccc(-n2c(SCc3nnc4n3CCCCC4)nnc2-c2ccccc2)cc1	none (no result: KSHV LANA nucl)
CC1=CC(=C(C#N)C#N)C=C(C)N1c1cccc(F)c1	none (no result: KSHV LANA nucl)
CN1CC=C2C(C#N)=C(N)C(C#N)(C#N)C(Cc3ccccc3)C2C1 (stereo unspecified)	none
O=C(CN1CCN(C2c3ccccc3-c3ccccc32)CC1)c1ccc2c(c1)OCO2	none
CN(C)c1ccc(C(=NC(=O)C2CCC2)c2ccc(N(C)C)cc2)cc1	none (no result: KSHV LANA nucl)
CCN(C(=O)c1cccc(Cl)c1)C1CCCCC1	none
CCCCn1c(=O)[nH]c2nc3cc(N=Cc4c(O)n(C)c(=O)n(C)c4=O)ccc3nc2c1=O	none
Clc1ccc(-c2ncnn2-c2ccccc2)c(Cl)c1	none (no result: KSHV LANA nucl)
O=C(O)c1ccccc1C1=Nc2ccc(O)cc2Oc2cc(O)ccc21	KSHV LANA nucl -6.1
CCCCOc1ccc(C(=O)NCCOC)cc1	none
CCN1CC=C2C(C#N)=C(N)C(C#N)(C#N)C(C)C2C1 (stereo unspecified)	KSHV LANA nucl -2.5
Cc1nn(-c2ccccc2)c2c1P(=O)(O)/C(=C1/N(C)c3ccccc3C1(C)C)C=N2	none (no result: KSHV LANA nucl)
O=C(O)COc1c(I)cc(Cl)c2cccnc12	none (no result: KSHV LANA nucl)
Cc1cc(C(=O)O)ccc1-n1c(C)ccc1C	none
Cn1c(=O)c2nc3ccc(N=Cc4c(O)n(Cc5ccccc5)c(=O)[nH]c4=O)cc3nc2n(C)c1=O	KSHV LANA nucl -2.3
S=c1[nH]c2cc(Cl)c3cccnc3c2o1	Ab BasE inh 51
Cc1nc(SCC(=O)NC2CCCC2)[nH]c(=O)c1Cc1ccccc1	none
Cc1cccc2[nH]ncc12	Ab BasE inh 25
COC(=O)C1=CNC=C(C(=O)OC)C1c1ccc(Cl)cc1	none
O=C1c2cccc3c(N4CCOCC4)ccc(c23)C(=O)N1c1ccccc1	KSHV LANA nucl -3.1
CCCCCCn1c(=O)[nH]c2nc3cc(N)c(C)cc3nc2c1=O	none (no result: KSHV LANA nucl)
O=c1c(O)c(-c2ccc(O)c(O)c2)oc2cc(O)cc(O)c12	Ab BasE inh 29!
NC(=O)NCC(=O)NCC1COc2ccccc2O1 (stereo unspecified)	none (no result: KSHV LANA nucl)
CNC(=O)NC(=O)C(c1ccccc1)N1CCCC(c2nnc3ccc(C(F)(F)F)cn23)C1 (stereo unspecified)	none (no result: KSHV LANA nucl)
O=C(CN1Cc2ccccc2C1=O)Nc1ccc(Br)cc1F	none
COC(=O)C1=CNC=C(C(=O)OC)C1c1ccccc1C	Ab BasE inh 29
CC1=C(C(=O)NCCN2CCCC2)C2(CCCCCC2)OC1=O	none
Cc1ccc(C)n1-c1ccc(C(=O)O)cc1O	Ab BasE inh 47
O=C(CCc1nc2ccccc2c(=O)[nH]1)Nc1ccc(F)cc1	none (no result: KSHV LANA nucl)
Cc1ccc(C)n1-c1ccsc1C(=O)O	KSHV LANA nucl -3.7
CCN1CC=C2C(C#N)=C(N)C(C#N)(C#N)C(c3ccc(OC)c4ccccc34)C2C1 (stereo unspecified)	none
O=C1CSCC(=O)N1c1ccc(Cl)cc1	none
O=C(O)CC1S/C(=N/N=C/c2ccccc2)NC1=O (stereo unspecified)	none
Cc1cc(NC(=O)c2ccc(=O)[nH]c2)ccc1Br	none (no result: KSHV LANA nucl)
O=C(CCc1nc2ccccc2c(=O)[nH]1)Nc1ccc2c(c1)CCC2	Ab BasE inh 28 (no result: KSHV LANA nucl)
COc1ccc(OCCN2CCN(C(=O)c3c(C)nn(-c4ccc(F)cc4)c3C)CC2)cc1	none (no result: KSHV LANA nucl)
S=c1[nH]ncc2ccccc12	none (no result: KSHV LANA nucl)
CC(C(=O)Nc1ccc2c(c1)OCO2)N(C)Cc1c(F)cccc1Cl (stereo unspecified)	none (no result: KSHV LANA nucl)
CCCN1CC=C2C(C#N)=C(N)C(C#N)(C#N)C(C(C)C)C2C1 (stereo unspecified)	KSHV LANA nucl -4
Cc1cc(C)nc(Nc2n[nH]c(-c3cccnc3)n2)n1	Ab BasE inh 27
O=C(Nc1ccc(SC(F)F)cc1)c1ccccc1C(F)(F)F	none (no result: KSHV LANA nucl)
CCCN1CC=C2C(C#N)=C(N)C(C#N)(C#N)C(c3cccc(OC)c3)C2C1 (stereo unspecified)	none
O=C(CSc1ccccn1)Nc1ncccn1	none
CC(=O)Nc1ccc(S(=O)(=O)n2c(N)c(C#N)c3nc4ccccc4nc32)cc1	none (no result: KSHV LANA nucl)
CCCn1c(=O)c2ccccc2n2c(SCC(=O)NC(C)(C)C)nnc12	none (no result: KSHV LANA nucl)
N#Cc1ccc(-c2cccnc2)n(CC(=O)NC2CCCCC2)c1=O	none
CCOC(=O)C(CC)SC1=NS(=O)(=O)c2cc(Cl)ccc2N1 (stereo unspecified)	none
O=C(c1ccc2c(c1)OCO2)N1CCN(C2c3ccccc3-c3ccccc32)CC1	KSHV LANA nucl -2.3
CCN1CC=C2C(C1)C(c1ccc(Cl)s1)C(C#N)=C(N)C2(C#N)C#N (stereo unspecified)	KSHV LANA nucl -5.9
CCOc1ccc(S(=O)(=O)N2CCC(C(=O)N/N=C/c3cc(C)n(CC(C)C)c3C)CC2)cc1	none (no result: KSHV LANA nucl)
Cc1ccc(C)c(OCCn2cc(/C=C3\C(=N)N4N=C(S(C)(=O)=O)SC4=NC3=O)c3ccccc32)c1	none
NC(=O)c1ccsc1NC(=O)COC(=O)c1ccccc1	Ab BasE inh 40 (no result: KSHV LANA nucl)
Cc1ccc(CC(C#N)Sc2nnc(C3CCCCC3)o2)cc1 (stereo unspecified)	none (no result: KSHV LANA nucl)
O=C(COC(=O)c1ccc2[nH]c3c(c2c1)CCCC3)c1ccc2c(c1)OCO2	none (no result: KSHV LANA nucl)
CC1(c2ccc(Cl)cc2)NC(=O)CS1 (stereo unspecified)	KSHV LANA nucl -2.4
Cc1cc2nc3c(=O)n(C)c(=O)[nH]c3nc2cc1N=CN(C)C	KSHV LANA nucl -2.1
CCCCCCn1nc(C(=O)OCC(=O)c2ccc[nH]2)c2ccccc2c1=O	none (no result: KSHV LANA nucl)
Cc1ccc(C)n1-c1ccsc1C(=O)CC#N	none (no result: Ab BasE inh)
O=C1N/C(=N/N=C\c2[nH]ncc2Br)SC1c1ccccc1 (stereo unspecified)	Ab BasE inh 27
C=C1c2ccccc2NC(=S)N1c1ccc(OC)cc1	none (no result: KSHV LANA nucl)
CCCN1CCN(CC(=O)c2ccc3cc[nH]c3c2)CC1	none
CN1C/C(=N\S(=O)(=O)c2ccccc2)N(C)C1=O	none
Cc1[nH]n(-c2ccccc2)c(=O)c1C=Nc1ccc(O)cc1	Ab BasE inh 53 (no result: KSHV LANA nucl)
CCc1nn(C)c2c(=O)c(=O)c2n(C)[nH]1	none (no result: KSHV LANA nucl)
